Each structure is given as a SMILES string. The source made the active and inactive calls. No cut-off for these calls is given here.

Series [1] relates to Escherichia coli. In words: Potentiation of colistin-induced antibacterial activity against Escherichia coli YD626 harbouring mcr-1 gene assessed as colistin MIC at 50 uM incubated for 16 hrs by broth microdilution method (reference value: 8 ug/ml). The series is classed as functional. The following applies: YD626, 16 h.
Series [2] deals with Escherichia coli. In words: Potentiation of colistin-induced antibacterial activity against Escherichia coli YD626 assessed as colistin MIC at 50 uM incubated for 16 hrs by broth microdilution method (reference value: 1 ug/ml). The series is classed as functional. The following applies: YD626, 16 h. For orientation: Broth dilution looks for growth in wells or tubes with falling amounts of substance.

In series [3] the test system is Klebsiella pneumoniae. The series is described as follows: Potentiation of colistin-induced antibacterial activity against Klebsiella pneumoniae 2210291 harbouring mcr-1 gene assessed as colistin MIC at 50 uM incubated for 16 hrs by broth microdilution method (reference value: 16 ug/ml). The series is classed as functional. As to conditions: Klebsiella pneumoniae, 2210291, 16 h.

Series [4] relates to Klebsiella pneumoniae. The series is described as follows: Potentiation of colistin-induced antibacterial activity against Klebsiella pneumoniae 2210291 assessed as colistin MIC at 50 uM incubated for 16 hrs by broth microdilution method (reference value: 1 ug/ml). The series is classed as functional. As to conditions: Klebsiella pneumoniae, 2210291, 16 h.
The test system of series [5] is Acinetobacter baumannii. The series is described as follows: Potentiation of colistin-induced antibacterial activity against Acinetobacter baumannii 17978 harbouring mcr-1 gene assessed as colistin MIC at 50 uM incubated for 16 hrs by broth microdilution method (reference value: 16 ug/ml). It counts as functional. As to conditions: Acinetobacter baumannii, 17978, 16 h.

Series [6] concerns Acinetobacter baumannii. The series is described as follows: Potentiation of colistin-induced antibacterial activity against Acinetobacter baumannii 17978 assessed as colistin MIC at 50 uM incubated for 16 hrs by broth microdilution method (reference value: 2 ug/ml). The series is classed as functional. As to conditions: Acinetobacter baumannii, 17978, 16 h.
A short description of series [7]: Cytotoxicity against mouse 4T1 cells assessed as reduction in cell viability in presence of 1 ug/ml colistin incubated for 18 hrs by MTT assay. The series is classed as cell-based. The gist of the method:
(§1)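 4T1 mouse mammary tumor cells exposed to compound for 18 h, alone or together with colistin at 1 μg/mL. Medium then aspirated and replaced with 0.5 mg/mL MTT in culture medium for colorimetric viability read-out. CT50 taken as the concentration giving 50% cell viability.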
(In general: Tetrazolium assays rely on reduction of a dye to a coloured formazan, in cell work by metabolically active cells.)

Series [8] in a line: Cytotoxicity against mouse 4T1 cells assessed as reduction in cell viability incubated for 18 hrs by MTT assay. It counts as cell-based. The gist of the method:
as §1

Series [9] has as its system Klebsiella pneumoniae. In words: Potentiation of colistin-induced antibacterial activity against Klebsiella pneumoniae 2210291 harbouring mcr-1 gene assessed as reduction in colistin MIC at 15 uM incubated for 16 hrs by broth microdilution method. The series is classed as functional, organism-based. The gist of the method: (§2)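 For the dose-response, colistin MIC was measured against mcr-1 plasmid-bearing E. coli, K. pneumoniae and A. baumannii while the adjuvant concentration was lowered stepwise (30, 15 μM, down to 5 μM). The aim was to find where the MIC rose above the 2 μg/mL CLSI susceptibility breakpoint.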

The test system of series [10] is Acinetobacter baumannii. In words: Potentiation of colistin-induced antibacterial activity against Acinetobacter baumannii 17978 harbouring mcr-1 gene assessed as reduction in colistin MIC at 15 uM incubated for 16 hrs by broth microdilution method. The series is classed as functional, organism-based. The gist of the method:
as §2

In series [11] the test system is Escherichia coli. The series is described as follows: Potentiation of colistin-induced antibacterial activity against Escherichia coli YD626 harbouring mcr-1 gene assessed as reduction in colistin MIC at 15 uM incubated for 16 hrs by broth microdilution method. It counts as functional, organism-based. The gist of the method: as §2

Consider `O=C(Nc1cc(Br)cc(Br)c1)Nc1ccc2cc[nH]c2c1`, for which the MIC (commonly the least concentration at which growth counts as inhibited) in series [1] came to 8 µg/mL; in series [2], 1 µg/mL; in series [3], 16 µg/mL; in series [4], 1 µg/mL; in series [5], 16 µg/mL; in series [6] it was 2 µg/mL.

`O=C(Nc1cc(Br)cc(Br)c1)Nc1ccc2[nH]ccc2c1`: the MIC in series [1] was 8 µg/mL; in series [2] it was 1 µg/mL; in series [3] it was 16 µg/mL; in series [4], 1 µg/mL; in [5], 16 µg/mL; in series [6], 1 µg/mL.

Consider `CCCCc1ccc(C(=O)NCCc2c[nH]c3ccc(Br)cc23)cc1`, for which the MIC in series [1] turned out to be 4 µg/mL; in series [2], 0.125 µg/mL; in series [3], 4 µg/mL; in series [4] it was 0.25 µg/mL; in series [5], 4 µg/mL; in series [6], 0.5 µg/mL.

Take `O=C(NCCc1c[nH]c2ccccc12)Nc1ccc(Cl)c(Cl)c1`: the CC50 (as a rule, the concentration giving 50% cytotoxicity) at 18 h was 105 µM in series [7] and 117 µM in [8]. In addition, the MIC amounted to 1 µg/mL in [1]; 0.125 µg/mL in series [2]; 0.5 µg/mL in [3]; 0.25 µg/mL in series [4]; 0.5 µg/mL in series [5]; 0.5 µg/mL in [6].

As to `O=C(NCCc1c[nH]c2ccc(Br)cc12)c1ccc(Cl)c(Cl)c1`, the MIC is 2 µg/mL in [1]; 0.25 µg/mL in series [2]; 1 µg/mL in [3]; 0.5 µg/mL in series [4]; 1 µg/mL in [5]; 0.5 µg/mL in series [6].

Consider `O=C(NCc1c[nH]c2ccccc12)Nc1cc(Br)cc(Br)c1`, for which the MIC in series [1] worked out at 4 µg/mL; in series [2], 0.25 µg/mL; in series [3] it was 16 µg/mL; in series [4], 0.5 µg/mL; in series [5], 8 µg/mL; in series [6], 1 µg/mL.

As to `CCCCc1ccc(NC(=O)NCc2c[nH]c3ccccc23)cc1`, the MIC was 8 µg/mL in series [1]; 1 µg/mL in series [2]; 16 µg/mL in series [3]; 0.5 µg/mL in series [4]; 16 µg/mL in series [5]; 2 µg/mL in series [6].

With `CCCCc1ccc(NC(=O)Nc2ccc3cc[nH]c3c2)cc1`, the MIC worked out at 8 µg/mL in series [1]; 0.5 µg/mL in series [2]; 16 µg/mL in series [3]; 1 µg/mL in [4]; 8 µg/mL in series [5]; 2 µg/mL in series [6].

As to `O=C(NCCc1c[nH]c2ccc(Br)cc12)Nc1cc(Br)cc(Br)c1`, the MIC in series [1] is 2 µg/mL; in series [2], 0.25 µg/mL; in [3] it was 2 µg/mL; in series [4] it was 0.5 µg/mL; in [5], 2 µg/mL; in series [6] it was 0.5 µg/mL.

As to `O=C(NCCc1c[nH]c2ccc(Br)cc12)Nc1cc(C(F)(F)F)cc(C(F)(F)F)c1`, the minimal inhibitory concentration (MIC) is 4 µg/mL in series [1]; 0.0313 µg/mL in series [2]; 2 µg/mL in [3]; 0.5 µg/mL in series [4]; 2 µg/mL in series [5]; 0.25 µg/mL in series [6].

As for `CCCCc1ccc(NC(=O)Nc2ccc3[nH]ccc3c2)cc1`, the MIC in series [1] amounted to 8 µg/mL; in [2], 0.5 µg/mL; in [3] it was 16 µg/mL; in series [4], 0.5 µg/mL; in series [5] it was 16 µg/mL; in series [6], 1 µg/mL.

Regarding `O=C(NCc1c[nH]c2ccccc12)Nc1cc(Cl)c(Br)c(Cl)c1`, the MIC amounted to 8 µg/mL in [1]; 0.25 µg/mL in [2]; 8 µg/mL in series [3]; 0.5 µg/mL in series [4]; 8 µg/mL in series [5]; 1 µg/mL in [6].

Consider `O=C(Nc1cc(Cl)c(Br)c(Cl)c1)Nc1ccc2[nH]ccc2c1`, for which the MIC turned out to be 8 µg/mL in [1]; 0.5 µg/mL in series [2]; 16 µg/mL in [3]; 1 µg/mL in [4]; 8 µg/mL in series [5]; 1 µg/mL in series [6].

`O=C(Nc1ccc(Cl)c(Cl)c1)Nc1ccc2[nH]ccc2c1`: the MIC in series [1] is 8 µg/mL; in series [2], 0.5 µg/mL; in [3], 16 µg/mL; in [4] it was 1 µg/mL; in series [5], 16 µg/mL; in series [6], 2 µg/mL.

With `CCCCc1ccc(NC(=O)NCCc2c[nH]c3ccccc23)cc1`, the MIC was determined as 8 µg/mL in series [1]; 1 µg/mL in series [2]; 16 µg/mL in series [3]; 1 µg/mL in series [4]; 16 µg/mL in series [5]; 2 µg/mL in [6].

Take `O=C(NCCc1c[nH]c2ccc(Br)cc12)c1cc(Br)cc(Br)c1`: the MIC in series [1] came to 4 µg/mL; in series [2] it was 0.5 µg/mL; in series [3] it was 4 µg/mL; in series [4], 0.5 µg/mL; in [5], 4 µg/mL; in series [6] it was 1 µg/mL.

For `O=C(NCCc1c[nH]c2ccccc12)c1cc(C(F)(F)F)cc(C(F)(F)F)c1`, the MIC came out at 4 µg/mL in [1]; 0.0625 µg/mL in series [2]; 16 µg/mL in series [3]; 0.25 µg/mL in [4]; 8 µg/mL in series [5]; 0.25 µg/mL in series [6].

With `O=C(NCc1c[nH]c2ccccc12)Nc1ccc(Cl)c(Cl)c1`, the MIC in [1] was 4 µg/mL; in series [2], 0.5 µg/mL; in [3], 16 µg/mL; in series [4], 0.5 µg/mL; in series [5] it was 16 µg/mL; in [6], 2 µg/mL.

For `CCCCc1ccc(C(=O)NCCc2c[nH]c3ccccc23)cc1`, the MIC was 4 µg/mL in series [1]; 0.0625 µg/mL in series [2]; 8 µg/mL in series [3]; 0.125 µg/mL in series [4]; 4 µg/mL in [5]; 0.25 µg/mL in series [6].

`O=C(NCCc1c[nH]c2ccccc12)Nc1cc(Cl)c(Br)c(Cl)c1`: the result in series [9], in [10] and in series [11] was Active. Moreover, the MIC worked out at 1 µg/mL in series [1]; 0.125 µg/mL in series [2]; 1 µg/mL in [3]; 0.5 µg/mL in series [4]; 1 µg/mL in series [5]; 0.5 µg/mL in [6].

`O=C(NCCc1c[nH]c2ccc(Br)cc12)c1cc(C(F)(F)F)cc(C(F)(F)F)c1`: the MIC in series [1] amounted to 4 µg/mL; in series [2] it was 0.0625 µg/mL; in series [3], 8 µg/mL; in series [4], 0.25 µg/mL; in series [5], 8 µg/mL; in series [6], 0.5 µg/mL.

For `O=C(NCCc1c[nH]c2ccccc12)c1ccc(Cl)c(Cl)c1`, the MIC came to 2 µg/mL in series [1]; 0.5 µg/mL in [2]; 2 µg/mL in series [3]; 0.5 µg/mL in series [4]; 2 µg/mL in [5]; 1 µg/mL in series [6].

Regarding `O=C(Nc1cc(C(F)(F)F)cc(C(F)(F)F)c1)Nc1ccc2cc[nH]c2c1`, the MIC is 4 µg/mL in series [1]; 0.5 µg/mL in series [2]; 16 µg/mL in series [3]; 1 µg/mL in [4]; 8 µg/mL in series [5]; 1 µg/mL in series [6].

As to `O=C(Nc1cc(C(F)(F)F)cc(C(F)(F)F)c1)Nc1ccc2[nH]ccc2c1`, the MIC is 4 µg/mL in [1]; 0.5 µg/mL in series [2]; 8 µg/mL in [3]; 0.5 µg/mL in series [4]; 8 µg/mL in [5]; 1 µg/mL in series [6].

With `O=C(Nc1ccc(Cl)c(Cl)c1)Nc1ccc2cc[nH]c2c1`, the MIC was 8 µg/mL in [1]; 1 µg/mL in [2]; 16 µg/mL in series [3]; 1 µg/mL in [4]; 16 µg/mL in series [5]; 2 µg/mL in [6].

In the case of `O=C(NCc1c[nH]c2ccccc12)Nc1cc(C(F)(F)F)cc(C(F)(F)F)c1`, the MIC in series [1] amounted to 1 µg/mL; in series [2] it was 0.0313 µg/mL; in series [3], 1 µg/mL; in series [4], 0.125 µg/mL; in series [5], 1 µg/mL; in series [6] it was 0.125 µg/mL.

On to `CC(C)n1cc(-c2cccc(NC(=O)Nc3cc(Cl)c(Br)c(Cl)c3)c2)nc1N`, for which the CC50 at 18 h is 15.6 µM in series [7] and 23.2 µM in [8].

Regarding `O=C(NCCc1c[nH]c2ccccc12)c1cc(Br)cc(Br)c1`, the MIC was found to be 4 µg/mL in series [1]; 0.25 µg/mL in [2]; 4 µg/mL in [3]; 0.5 µg/mL in [4]; 4 µg/mL in series [5]; 1 µg/mL in [6].

As for `O=C(Nc1cc(Cl)c(Br)c(Cl)c1)Nc1ccc2cc[nH]c2c1`, the MIC in [1] turned out to be 8 µg/mL; in [2], 1 µg/mL; in [3] it was 16 µg/mL; in series [4], 1 µg/mL; in [5] it was 16 µg/mL; in series [6], 2 µg/mL.

These data come from ChEMBL document CHEMBL4304756, “Second-Generation Tryptamine Derivatives Potently Sensitize Colistin Resistant Bacteria to Colistin” (ACS Med Chem Lett, 2019).
